Results on one substance are retold here after ChEMBL document CHEMBL1136736, “In vitro and in vivo antitumor properties of tetrakis((trishydroxy- methyl)phosphine)gold(I) chloride” (J Med Chem, 2003).

Holding throughout (assay type): functional, cell-based
Assay [1] has as its system LNCaP. As to the kind of experiment: Growth inhibition of LNCaP cell line at 0.54 nM derived from prostate cancer. The conditions noted are these: Homo sapiens. The gist of the method: (§1)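 Tumor cells were exposed to the compound added as a methanol solution and cultured in a 5% CO2 incubator for 7 days (4 days for some table entries). Cells were counted, and percent growth inhibition = (mean control count − mean treated count)/mean control count × 100.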

Assay [2] has as its system HCT-15. As to the kind of experiment: Growth inhibition of HCT-15 cell line at 0.54 nM derived from human colon carcinoma. Put shortly:
as §1

A further assay relates to PC-3. As to the kind of experiment: Growth inhibition of PC-3 cell line at 13.72 nM derived from prostate cancer. The conditions noted are these: Homo sapiens. Put shortly:
as §1

Assay [3] deals with AGS. As to the kind of experiment: Growth inhibition of AGS cell line at 13.72 nM derived from human gastric carcinoma. The conditions noted are these: Stomach. Put shortly:
as §1

For assay [4], the system named is AGS. As to the kind of experiment: Growth inhibition of AGS cell line at 2.74 nM derived from human gastric carcinoma. The conditions noted are these: Stomach. The gist of the method:
as §1

In assay [5] the test system is AGS. As to the kind of experiment: Growth inhibition of AGS cell line at 0.54 nM derived from human gastric carcinoma. The conditions noted are these: Stomach. Put shortly:
as §1

Assay [6] deals with LNCaP. As to the kind of experiment: Growth inhibition of LNCaP cell line at 2.74 nM derived from prostate cancer. The conditions noted are these: Homo sapiens. Put shortly: as §1
Assay [7] deals with HCT-15. As to the kind of experiment: Growth inhibition of HCT-15 cell line at 13.72 nM derived from human colon carcinoma. The gist of the method: as §1
Assay [8] has as its system LNCaP. As to the kind of experiment: Growth inhibition of LNCaP cell line at 13.72 nM derived from prostate cancer. The conditions noted are these: Homo sapiens. The gist of the method: as §1
Assay [9] concerns HCT-15. As to the kind of experiment: Growth inhibition of HCT-15 cell line at 2.74 nM derived from human colon carcinoma. Put shortly:
as §1

What is called inhibition is the change of the read-out against control, counted positive when it falls. In the case of “TETRAKIS((TRISHYDROXYMETHYL) PHOSPHINE)GOLD(I) CHLORIDE”, the inhibition in the assay with LNCaP [1] is 47.4%; in the assay on HCT-15 [2], 22.5%; in the assay with PC-3 it was 27%; in the assay with AGS [3], 59.5%; in the assay on AGS [4], 17.4%; in the assay on AGS [5], 10.2%. For the same substance, the inhibition with LNCaP [6] was 59.2%; in the assay on HCT-15 [7] it was 87.5%; with LNCaP [8] it was 83.9%; in the assay with HCT-15 [9] it was 58.3%.
